Published values pooled from the literature.
Lines come from different studies, so protocols differ.
Effect on: cell growth or viability

SMILES	cell line	test	setting	IC50
Cc1cc(/C=C/C#N)cc(C)c1Nc1ccnc(Nc2ccc(C#N)cc2)n1	HNE1	MTT	48 h	14.1 µM
CCOC(=O)c1ccc2c(c1)C(=O)CCN1C(=O)c3ccccc3C1C(=O)N2 (stereo not shown)	L6			> 260 µM
COc1cc2nc(N3CCN(C(=O)C4COc5ccccc5O4)CC3)nc(N)c2cc1OC (stereo not shown)	HK-1	MTT	48 h	31.7 µM
N#Cc1cc(C=NNC(=N)NN=Cc2ccc(F)c(C#N)c2)ccc1F	L6	resazurin	70 h	5.95 µM
O=C1CCN2C(=O)c3ccccc3C2C(=O)Nc2ccc(F)cc21 (stereo not shown)	L6			> 310 µM
CC1(C)CCC(CN2CCN(c3ccc(C(=O)NS(=O)(=O)c4ccc(NCC5CCOCC5)c([N+](=O)[O-])c4)c(Oc4cnc5[nH]ccc5c4)c3)CC2)=C(c2ccc(Cl)cc2)C1	RS4-11	ATP luminescence	48 h	0.0045 µM
O=C1CCC(N2Cc3c(C#CC4CCN(C(=O)[C@H]5CC[C@H](NC(=O)[C@H]6NC7(CCCCC7)[C@]7(C(=O)Nc8cc(Cl)ccc87)[C@H]6c6cccc(Cl)c6F)CC5)CC4)cccc3C2=O)C(=O)N1 (stereo partly shown)	RS4-11			0.062 µM
CO[C@]12C[C@@H](COC(=O)c3cncc(Br)c3)CN(C)[C@@H]1Cc1cn(C)c3cccc2c13	HK-1	MTT	48 h	5.99 µM
CC12C(=O)Nc3ccccc3C(=O)CCN1C(=O)c1ccccc12 (stereo not shown)	L6			> 300 µM
N=C(NN=Cc1ccc(OC(F)F)cc1)NN=Cc1ccc(OC(F)F)cc1	L6	resazurin	70 h	13.4 µM
COc1cc2c(cc1OC)-c1cc3ccc(OC)c(OCCN)c3c[n+]1CC2	NCI-H460	MTT	72 h	> 80 µM
CNC(=O)c1cc(Oc2ccc(NC(=O)Nc3ccc(Cl)c(C(F)(F)F)c3)cc2)ccn1	NCI-H460	MTT	72 h	3.81 µM
COc1cc2nc(N3CCN(C(=O)c4ccco4)CC3)nc(N)c2cc1OC	HNE1	MTT	48 h	41.6 µM
CO/N=C1/CCN2C(=O)c3ccccc3C2C(=O)Nc2ccccc21 (stereo not shown)	L6			> 300 µM
N=C(N/N=C/c1cccc([N+](=O)[O-])c1)N/N=C/c1cccc([N+](=O)[O-])c1	L6	resazurin	70 h	17.7 µM
COc1cc2c3c(n(CCCNCCO)c(=O)c2cc1OC)-c1nc2c(cc1C3=O)OCO2	RS4-11	MTS	72 h	0.034 µM
N#Cc1cccc(CC=NNC(=N)NN=CCc2cccc(C#N)c2)c1	L6	resazurin	70 h	2.63 µM
CCNCCCn1c2c(c3cc(OC)c(OC)cc3c1=O)C(=O)c1cc3c(nc1-2)OCO3	RS4-11	MTS	72 h	0.038 µM
N#Cc1cc(/C=N/NC(=N)N/N=C/c2ccc(OC(F)(F)F)cc2)ccc1F	L6	resazurin	70 h	7.05 µM
O=C1Nc2ccccc2C2(O)CCN3C12c1ccccc1S3(=O)=O (stereo not shown)	L6			> 290 µM
N=C(NN=CCc1ccc(OC(F)F)cc1)NN=CCc1ccc(OC(F)F)cc1	L6	resazurin	70 h	2.03 µM
C=C(F)C(=O)N1CCN(c2nc(OC[C@@H]3CCCN3C)nc3c2CCN(c2cccc4cccc(Cl)c24)C3)C[C@@H]1CC#N	A-427	ATP luminescence	3D culture	> 1 µM
